Published values of several laboratories.
Target: Protein kinase C delta type (PRKCD, Homo sapiens, UniProt Q05655)

| Structure (SMILES) | assay | conditions | quantity | result |
| --- | --- | --- | --- | --- |
| CO[C@@H](C)c1c(Nc2ccc([C@@H](N(C)C(=O)C3CCS(=O)(=O)CC3)C(F)(F)F)cc2)cnc2cc(Cl)nn12 | cell-free assay, competition with immobilised ligand | 1 µM | remaining binding | 90% |
| Nc1ncnc2occ(-c3ccc(NC(=O)Nc4cc(C(F)(F)F)ccc4F)cc3)c12 | cell-free assay | 20 µM | remaining signal | 14% |
| O=C1NC(=O)c2cc(Nc3ccc(F)cc3)c(Nc3ccc(F)cc3)cc21 | cell-free assay | 0.5 µM | remaining signal | 98.2% |
| CSc1cccnc1N1CCN(Cc2nc3ccccc3[nH]2)CC1 | cell-free assay, competition with immobilised ligand | 1 µM | remaining binding | 100% |
| Cn1cncc1C1=CN(c2ncnc3[nH]cnc23)CCS1 | enzyme activity, inhibitor, radiometric | 2 µM | inhibition | 81.1% |
| CCCOc1ccc(OC)c(F)c1C(=O)c1ccc(C(=O)N[C@@H]2CNC[C@H]2NC(=O)c2ccc3[nH]ncc3c2)cc1 | enzyme activity, inhibitor | 0.75 µM | remaining activity | 68% |
| CCN(CC)c1ccc(C2=NNC(=O)CC2C)cc1[N+](=O)[O-] (stereo not shown) | enzyme activity, inhibitor | 10 µM | remaining activity | 85% |
| CC(C)(O)[C@H]1CC[C@H](Nc2ccc3ncc(-c4cccc(C(F)(F)F)c4)n3n2)CC1 | enzyme activity, inhibitor | 1 µM | remaining activity | 84.2% |
| FC(F)(F)c1ccc2c(c1)nc(-c1cccnc1)n2C1CC1 | cell-free assay, competition with immobilised ligand | 1 µM | remaining binding | 100% |
| O=C(Nc1cnn(-c2csc(C(=O)NC3COC3)c2)c1)Nc1ccccc1Cl | enzyme activity, inhibitor | 5 µM | remaining activity | 112% |
| CC(C)(C)c1nc2c(s1)c1nc(N)ncc1c1ccc(NS(=O)(=O)c3c(F)cccc3F)c(F)c12 | enzyme activity, inhibitor, radiometric | 1 µM | remaining activity | 100% |
| CCCS(=O)(=O)Nc1ccc(F)c(C(=O)c2c[nH]c3ncc(-c4ccc(Cl)cc4)cc23)c1F | enzyme activity, inhibitor | 1 µM | inhibition | < 20% |
| COc1cc2ncnc(Nc3ccc(Oc4ccccc4)cc3C)c2cc1OC | enzyme activity, inhibitor | 1 µM | inhibition | 11% |
| O=C1Nc2ccc(Cl)cc2C1=Cc1cc(Cl)c(O)c(Cl)c1 | cell-free assay | 0.5 µM | remaining signal | 86.7% |
| CC(=O)Nc1c(C(C)=O)c(=O)n(C)c2nc(-c3ccc(Cl)cc3Cl)c(-c3ccc(Cl)cc3)cc12 | cell-free assay, competition with immobilised ligand | 1 µM | remaining binding | 100% |
| Cc1cc(NC(=O)c2cccc3cc(-c4cccc5[nH]nc(N)c45)ccc23)ccc1F | enzyme activity, inhibitor | 0.1 µM | activity vs control | 108% |
| Cc1ccc(Nc2nccc(N(C)c3ccc4c(C)n(C)nc4c3)n2)cc1S(N)(=O)=O | enzyme activity | 0.5 µM | remaining activity | 106% |
| C[C@@]1(Cc2ccc(C#N)cc2)C(=O)N(c2cc(Cl)cc(Cl)c2)c2ncc(C(=O)NC3(c4nc(C5CCC5)no4)CC3)n21 | cell-free assay, competition with immobilised ligand | 1 µM | remaining binding | 100% |
| Cn1cnc(Br)c1C1=CN(c2ncnc3[nH]cnc23)CCS1 | enzyme activity, inhibitor, radiometric | 50 nM | inhibition | 29% |
| CC(=O)C1=C(C)N(c2cccc(C(F)(F)F)c2)C(=O)N[C@@H]1c1ccc(C#N)nc1 | cell-free assay, competition with immobilised ligand | 1 µM | remaining binding | 100% |
| Oc1ccc(-c2nc(-c3ccncc3)c(-c3ccc(F)cc3)[nH]2)cc1 | cell-free assay | 0.5 µM | remaining signal | 99.3% |
| CC1=C(C#N)C(c2ccc3c(c2)c(NC(=O)c2ccccc2C)nn3C)C(C#N)=C(C)N1 | cell-free assay, competition with immobilised ligand | 1 µM | remaining binding | 100% |
| CC(C)c1ccc(NC(=O)c2cccs2)c(-c2nc3ccccc3[nH]c2=O)c1 | enzyme activity, inhibitor | 1 µM | activity vs control | 104% |
| CS(=O)(=O)NCC[C@H](NC(=O)c1cncc2c1cnn2-c1ccc(F)cc1)c1ccnc(S(C)(=O)=O)c1 | cell-free assay, competition with immobilised ligand | 1 µM | remaining binding | 76% |
| COc1cc(Cl)c(C(=O)N[C@@H](CN[C@H]2CC[C@@H](N)CC2)Cc2ccc(C#N)cc2)cc1-c1ccc(CN[C@H](C)c2ccc(C)cc2)o1 | enzyme activity, inhibitor | 1 µM | remaining activity | 100% |
